# Results published in ChEMBL document CHEMBL1154282, “Identification of antiadipogenic constituents of the rhizomes of Anemarrhena asphodeloides” (J Nat Prod, 2009).
# pIC50: −log10 of the molar value.
# System: 3T3-L1
# Test: Antiadipogenic activity against mouse 3T3L1 cells assessed as inhibition of differentiation after 7 days by oil-red O staining
# Format: functional, cell-based
# Conditions: 3T3-L1, 168 h
# Outline: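 Mouse 3T3-L1 preadipocytes grown to confluence for 48 h, then induced (day 0) in DMEM with 10% FBS, insulin 5 µg/mL, 10 µM rosiglitazone, 1 µM dexamethasone; after 48 h switched to 10% FBS/DMEM + 5 µg/mL insulin, then 10% FBS/DMEM every other day. Compounds added day 0, refreshed every 2 days. Day 7: PBS wash, 10% formalin 10 min, Oil-red O 1 h RT, dye eluted in isopropanol, A500; IC50 derived.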
row,Structure (SMILES),pIC50
1,O=C1/C(=C/c2ccc(O)cc2)COc2cc(O)cc(O)c21,< 4.00
2,Cc1c(O)cc2c(c1O)C(=O)/C(=C/c1ccc(O)cc1)CO2,< 4.00
3,C=C[C@H](/C=C\c1ccc(OC)cc1)c1ccc(O)cc1,4.34
4,COc1cc(O)ccc1C(=O)/C=C/c1ccc(O)cc1,4.38
5,O=C(C#Cc1ccc(O)cc1)c1ccc(O)cc1 [ANEMARCHALCONYN],5.28
6,COc1ccc(CCCc2ccc(O)cc2)c(O)c1 [BROUSSONIN A],4.13
7,O=C(/C=C/c1ccc(O)cc1)c1ccc(O)cc1O [ISOLIQUIRITIGENIN],4.02
8,C=C[C@H](/C=C\c1ccc(O)cc1)c1ccc(O)cc1 [NYASOL],< 4.00
9,Oc1ccc(/C=C/c2cc(O)cc(O)c2)cc1 [RESVERATROL],4.50
